Results: article PMC9303465 (Hematological Oncology, 2022)

Experiment: Population PK analysis of venetoclax in AML patients
Format: in vivo
Summary of the method: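 Plasma PK data were pooled from five studies: 771 R/R or treatment-naïve AML patients given ≥1 dose, with daily ramp-up to 400–1200 mg QD. Fitted by nonlinear mixed-effects modelling (FOCE-INT), using a prior CLL/SLL/NHL/healthy-volunteer model as informative priors. Race, azacitidine, decitabine and LDAC were tested stepwise (forward α=0.01, backward α=0.001) as multiplicative factors on CL/F, Vd/F and bioavailability. Validated by pcVPC (500 replicates); AUCss was taken from the planned dose.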

CC1(C)CCC(CN2CCN(c3ccc(C(=O)NS(=O)(=O)c4ccc(NCC5CCOCC5)c([N+](=O)[O-])c4)c(Oc4cnc5[nH]ccc5c4)c3)CC2)=C(c2ccc(Cl)cc2)C1 [Venetoclax]
Median exposure (AUCss) at 400 mg venetoclax (Asian patients): 1.85 µg·days/mL | higher relative bioavailability in Asian than non‐Asian patients (Asian vs non-Asian AML patients): 67% | Median exposure (AUCss) at 400 mg venetoclax (Non‐Asian patients): 1.11 µg·days/mL | effect of co-administration on venetoclax CL/F (P‐gp inhibitors, mild CYP3A inhibitors, azacitidine, decitabine, or LDAC): no effect | increase of venetoclax Vd/F with azacitidine (azacitidine co-administration): 24% | decrease of venetoclax CL/F by moderate CYP3A inhibitors (co-administered moderate CYP3A inhibitors): 19% | decrease of venetoclax CL/F by strong CYP3A inhibitors (co-administered strong CYP3A inhibitors): 83% | effect of covariates on venetoclax exposure (sex, mild to moderate hepatic impairment, mild to severe renal impairment, age, body weight): did not appear to have any effect
